{"source": "ChEMBL document CHEMBL3414437", "about": "“Synthesis of CDDO-amino acid-nitric oxide donor trihybrids as potential antitumor agents against both drug-sensitive and drug-resistant colon cancer” (J Med Chem, 2015)", "key": {"[1]": {"system": "HCT-8", "test": "Induction of apoptosis in human HCT8 cells assessed as late apoptotic cells level at 0.25 uM incubated for 24 hrs by FITC-Annexin-V and propidium iodide staining based flow cytometry (reference value: 4.23%)", "type": "functional"}, "[2]": {"test": "Antiproliferative activity against human CCD-841-CoN cells assessed as inhibition of cell proliferation after 72 hrs by MTT assay", "type": "cell-based", "procedure,_shortened": "(§1)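 Cells (1.0 × 10^4/well) grown overnight in DMEM with 10% FBS. Treated in triplicate with eight concentrations ([…]) of compound from DMSO stock, final DMSO <0.4%, for 72 h. MTT added for the last 4 h, formazan dissolved in DMSO, read at 570 nm. Inhibition = (Acontrol−Atreated)/Acontrol. IC50 given as mean ± SD of three independent experiments.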"}, "[3]": {"system": "HCT-8", "test": "Induction of apoptosis in FU-resistant human HCT8 cells assessed as late apoptotic cells level at 0.5 uM incubated for 24 hrs by FITC-Annexin-V and propidium iodide staining based flow cytometry (reference value: 0.95%)", "type": "functional"}, "[4]": {"test": "Antiproliferative activity against 5-FU resistant human HCT8 cells assessed as inhibition of cell proliferation after 72 hrs by MTT assay", "type": "functional, cell-based", "conditions": "HCT-8, 72 h", "procedure,_shortened": "as §1"}, "[5]": {"system": "HCT-8", "test": "Induction of apoptosis in FU-resistant human HCT8 cells assessed as early apoptotic cells level at 0.5 uM incubated for 24 hrs by FITC-Annexin-V and propidium iodide staining based flow cytometry (reference value: 2.07%)", "type": "functional"}, "[6]": {"system": "HCT-8", "test": "Induction of apoptosis in human HCT8 cells assessed as necrotic cells level at 0.5 uM incubated for 24 hrs by FITC-Annexin-V and propidium iodide staining based flow cytometry (reference value: 2.58%)", "type": "functional"}, "[7]": {"system": "HCT-8", "test": "Induction of apoptosis in human HCT8 cells assessed as viable cells level at 0.5 uM incubated for 24 hrs by FITC-Annexin-V and propidium iodide staining based flow cytometry (reference value: 92%)", "type": "functional"}, "[8]": {"system": "HCT-8", "test": "Induction of apoptosis in human HCT8 cells assessed as necrotic cells level at 0.25 uM incubated for 24 hrs by FITC-Annexin-V and propidium iodide staining based flow cytometry (reference value: 2.58%)", "type": "functional"}, "[9]": {"system": "HCT-8", "test": "Induction of apoptosis in human HCT8 cells assessed as viable cells level at 1 uM incubated for 24 hrs by FITC-Annexin-V and propidium iodide staining based flow cytometry (reference value: 92%)", "type": "functional"}, "[10]": {"system": "HCT-8", "test": "Induction of apoptosis in FU-resistant human HCT8 cells assessed as early apoptotic cells level at 0.25 uM incubated for 24 hrs by FITC-Annexin-V and propidium iodide staining based flow cytometry (reference value: 2.07%)", "type": "functional"}, "[11]": {"system": "HCT-8", "test": "Induction of apoptosis in human HCT8 cells assessed as viable cells level at 0.25 uM incubated for 24 hrs by FITC-Annexin-V and propidium iodide staining based flow cytometry (reference value: 92%)", "type": "functional"}, "[12]": {"system": "HCT-8", "test": "Induction of apoptosis in human HCT8 cells assessed as early apoptotic cells level at 0.5 uM incubated for 24 hrs by FITC-Annexin-V and propidium iodide staining based flow cytometry (reference value: 1.21%)", "type": "functional"}, "[13]": {"system": "HCT-8", "test": "Induction of apoptosis in FU-resistant human HCT8 cells assessed as viable cells level at 0.25 uM incubated for 24 hrs by FITC-Annexin-V and propidium iodide staining based flow cytometry (reference value: 90%)", "type": "functional"}, "[14]": {"system": "HCT-8", "test": "Induction of apoptosis in FU-resistant human HCT8 cells assessed as viable cells level at 1 uM incubated for 24 hrs by FITC-Annexin-V and propidium iodide staining based flow cytometry (reference value: 90%)", "type": "functional"}, "[15]": {"system": "HCT-8", "test": "Induction of apoptosis in human HCT8 cells assessed as early apoptotic cells level at 1 uM incubated for 24 hrs by FITC-Annexin-V and propidium iodide staining based flow cytometry (reference value: 1.21%)", "type": "functional"}, "[16]": {"system": "HCT-8", "test": "Induction of apoptosis in FU-resistant human HCT8 cells assessed as late apoptotic cells level at 0.25 uM incubated for 24 hrs by FITC-Annexin-V and propidium iodide staining based flow cytometry (reference value: 0.95%)", "type": "functional"}, "[17]": {"system": "HCT-8", "test": "Induction of apoptosis in FU-resistant human HCT8 cells assessed as late apoptotic cells level at 1 uM incubated for 24 hrs by FITC-Annexin-V and propidium iodide staining based flow cytometry (reference value: 0.95%)", "type": "functional"}, "[18]": {"system": "HCT-8", "test": "Induction of apoptosis in FU-resistant human HCT8 cells assessed as early apoptotic cells level at 1 uM incubated for 24 hrs by FITC-Annexin-V and propidium iodide staining based flow cytometry (reference value: 2.07%)", "type": "functional"}, "[19]": {"system": "HCT-8", "test": "Induction of apoptosis in FU-resistant human HCT8 cells assessed as viable cells level at 0.5 uM incubated for 24 hrs by FITC-Annexin-V and propidium iodide staining based flow cytometry (reference value: 90%)", "type": "functional"}, "[20]": {"system": "HCT-8", "test": "Induction of apoptosis in FU-resistant human HCT8 cells assessed as necrotic cells level at 1 uM incubated for 24 hrs by FITC-Annexin-V and propidium iodide staining based flow cytometry (reference value: 0.958%)", "type": "functional"}, "[21]": {"system": "Mus musculus", "test": "Toxicity in nude BALB/c mouse xenografted with FU-resistant human HCT8 cells assessed as body weight level at 59.4 umol/kg administered as via oral gavage daily for 21 days (reference value: 20.8 +/- 2.2 g)", "type": "organism-based, HCT-8", "conditions": "in vivo, 504 h", "procedure,_shortened": "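Male BALB/c nude mice, 6-8 weeks old, inoculated s.c. in right flank with HCT-8/5-FU cells (2 × 10^6/mouse). Once tumors reached 180-200 mm3 (9-11 days post-implantation), mice were randomized and dosed by gavage daily for 21 consecutive days in cremophor-EL/DMSO/PBS (1:1:8) (vehicle alone 0.2 mL). Body weights recorded on day 1 and day 21. Organ size, color and weights were inspected for liver, kidney, lung and heart. n = 8 per group; mean ± SD.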"}, "[22]": {"system": "HCT-8", "test": "Induction of apoptosis in FU-resistant human HCT8 cells assessed as necrotic cells level at 0.5 uM incubated for 24 hrs by FITC-Annexin-V and propidium iodide staining based flow cytometry (reference value: 0.958%)", "type": "functional"}, "[23]": {"system": "HCT-8", "test": "Induction of apoptosis in human HCT8 cells assessed as early apoptotic cells level at 0.25 uM incubated for 24 hrs by FITC-Annexin-V and propidium iodide staining based flow cytometry (reference value: 1.21%)", "type": "functional"}, "[24]": {"system": "HCT-8", "test": "Induction of apoptosis in human HCT8 cells assessed as necrotic cells level at 1 uM incubated for 24 hrs by FITC-Annexin-V and propidium iodide staining based flow cytometry (reference value: 2.58%)", "type": "functional"}, "[25]": {"system": "HCT-8", "test": "Induction of apoptosis in FU-resistant human HCT8 cells assessed as necrotic cells level at 0.25 uM incubated for 24 hrs by FITC-Annexin-V and propidium iodide staining based flow cytometry (reference value: 0.958%)", "type": "functional"}, "[26]": {"system": "HCT-8", "test": "Induction of apoptosis in human HCT8 cells assessed as late apoptotic cells level at 0.5 uM incubated for 24 hrs by FITC-Annexin-V and propidium iodide staining based flow cytometry (reference value: 4.23%)", "type": "functional"}, "[27]": {"system": "HCT-8", "test": "Induction of apoptosis in human HCT8 cells assessed as late apoptotic cells level at 1 uM incubated for 24 hrs by FITC-Annexin-V and propidium iodide staining based flow cytometry (reference value: 4.23%)", "type": "functional"}, "[28]": {"test": "Antiproliferative activity against human HCT8 cells assessed as inhibition of cell proliferation after 72 hrs by MTT assay", "type": "functional, cell-based", "conditions": "HCT-8, 72 h", "procedure,_shortened": "as §1"}}}
{"smiles": "COC(=O)[C@]12CCC(C)(C)C[C@H]1[C@H]1C(=O)C=C3[C@@]4(C)C=C(C#N)C(=O)C(C)(C)[C@@H]4CC[C@@]3(C)[C@]1(C)CC2", "note": "[BARDOXOLONE METHYL]", "values": [{"measurement": "Activity", "setting": "[1]", "value": 14, "unit": "%"}, {"measurement": "IC50", "setting": "[2]", "value": 316, "unit": "nM"}, {"measurement": "Activity", "setting": "[3]", "value": 28.1, "unit": "%"}, {"measurement": "IC50", "setting": "[4]", "value": 363, "unit": "nM"}, {"measurement": "Activity", "setting": "[5]", "value": 6.01, "unit": "%"}, {"measurement": "Activity", "setting": "[6]", "value": 3.18, "unit": "%"}, {"measurement": "Activity", "setting": "[7]", "value": 65.1, "unit": "%"}, {"measurement": "Activity", "setting": "[8]", "value": 2.13, "unit": "%"}, {"measurement": "Activity", "setting": "[9]", "value": 57.5, "unit": "%"}, {"measurement": "Activity", "setting": "[10]", "value": 5.15, "unit": "%"}, {"measurement": "Activity", "setting": "[11]", "value": 79.5, "unit": "%"}, {"measurement": "Activity", "setting": "[12]", "value": 6.8, "unit": "%"}, {"measurement": "Activity", "setting": "[13]", "value": 71.1, "unit": "%"}, {"measurement": "Activity", "setting": "[14]", "value": 51.2, "unit": "%"}, {"measurement": "Activity", "setting": "[15]", "value": 9.42, "unit": "%"}, {"measurement": "Activity", "setting": "[16]", "value": 20.5, "unit": "%"}, {"measurement": "Activity", "setting": "[17]", "value": 36, "unit": "%"}, {"measurement": "Activity", "setting": "[18]", "value": 10.9, "unit": "%"}, {"measurement": "Activity", "setting": "[19]", "value": 64.2, "unit": "%"}, {"measurement": "Activity", "setting": "[20]", "value": 1.52, "unit": "%"}, {"measurement": "Activity", "setting": "[21]", "value": 16.7, "unit": "g"}, {"measurement": "Activity", "setting": "[22]", "value": 1.73, "unit": "%"}, {"measurement": "Activity", "setting": "[23]", "value": 3.78, "unit": "%"}, {"measurement": "Activity", "setting": "[24]", "value": 3.31, "unit": "%"}, {"measurement": "Activity", "setting": "[25]", "value": 3.2, "unit": "%"}, {"measurement": "Activity", "setting": "[26]", "value": 18.7, "unit": "%"}, {"measurement": "Activity", "setting": "[27]", "value": 29.8, "unit": "%"}, {"measurement": "IC50", "setting": "[28]", "value": 399, "unit": "nM"}]}
{"smiles": "CC1(C)CC[C@]2(C(=O)NCC(=O)OCC#CCOc3no[n+]([O-])c3S(=O)(=O)c3ccccc3)CC[C@]3(C)[C@H](C(=O)C=C4[C@@]5(C)C=C(C#N)C(=O)C(C)(C)[C@@H]5CC[C@]43C)[C@@H]2C1", "values": [{"measurement": "Activity", "setting": "[1]", "value": 10.3, "unit": "%"}, {"measurement": "IC50", "setting": "[2]", "value": 1280, "unit": "nM"}, {"measurement": "Activity", "setting": "[3]", "value": 34.6, "unit": "%"}, {"measurement": "IC50", "setting": "[4]", "value": 232, "unit": "nM"}, {"measurement": "Activity", "setting": "[5]", "value": 7.59, "unit": "%"}, {"measurement": "Activity", "setting": "[6]", "value": 4.1, "unit": "%"}, {"measurement": "Activity", "setting": "[7]", "value": 62.8, "unit": "%"}, {"measurement": "Activity", "setting": "[8]", "value": 2.31, "unit": "%"}, {"measurement": "Activity", "setting": "[9]", "value": 67.1, "unit": "%"}, {"measurement": "Activity", "setting": "[10]", "value": 5.44, "unit": "%"}, {"measurement": "Activity", "setting": "[11]", "value": 74, "unit": "%"}, {"measurement": "Activity", "setting": "[12]", "value": 5.34, "unit": "%"}, {"measurement": "Activity", "setting": "[13]", "value": 70.8, "unit": "%"}, {"measurement": "Activity", "setting": "[14]", "value": 34.3, "unit": "%"}, {"measurement": "Activity", "setting": "[15]", "value": 9.51, "unit": "%"}, {"measurement": "Activity", "setting": "[16]", "value": 21.4, "unit": "%"}, {"measurement": "Activity", "setting": "[17]", "value": 44.9, "unit": "%"}, {"measurement": "Activity", "setting": "[18]", "value": 13.5, "unit": "%"}, {"measurement": "Activity", "setting": "[19]", "value": 49.8, "unit": "%"}, {"measurement": "Activity", "setting": "[20]", "value": 7.36, "unit": "%"}, {"measurement": "Activity", "setting": "[22]", "value": 7.65, "unit": "%"}, {"measurement": "Activity", "setting": "[23]", "value": 3.92, "unit": "%"}, {"measurement": "Activity", "setting": "[24]", "value": 3.58, "unit": "%"}, {"measurement": "Activity", "setting": "[25]", "value": 2.53, "unit": "%"}, {"measurement": "Activity", "setting": "[26]", "value": 24.7, "unit": "%"}, {"measurement": "Activity", "setting": "[27]", "value": 39, "unit": "%"}, {"measurement": "IC50", "setting": "[28]", "value": 294, "unit": "nM"}]}
